Measurements gathered from unrelated publications.
Each line is one published result; the experiments were not run side by side. pIC50: −log10 of the molar value.
Organism: Severe acute respiratory syndrome coronavirus 2
Observed: viral replication

Compound	test	test system	setting	quantity	value
CCN(CCO)CCCC(C)Nc1ccnc2cc(Cl)ccc12 (stereo not shown)	inhibitor	Huh-7		pIC50	< 5.70
Fc1ccc(-n2cc(CCCCN3CCC4(CC3)OCc3ccccc34)c3ccccc32)cc1	inhibitor	A549-ACE2		pIC50	5.69
C=C1[C@H](CO)[C@@H](O)C[C@@H]1n1cnc2c(=O)[nH]c(N)nc21	inhibitor	Huh-7		pIC50	7.38
COc1cccc2c1CCCC2CCCN1CCN(C2CCCCC2)CC1 (stereo not shown)	inhibitor	A549-ACE2		pIC50	6.39
CCOP(=O)(OCC)N1C/C(=C\c2ccc(Br)cc2)C(=O)C2(C1)C(c1ccc(Br)cc1)CN(C)C21C(=O)Nc2ccccc21 (stereo not shown)	inhibitor	Vero C1008	72 h	pIC50	5.05
CN(CCCN1c2ccccc2CCc2ccccc21)CC(=O)c1ccc(Cl)cc1	inhibitor	A549-ACE2		pIC50	5.11
CC(C)C(=O)OCC(=O)[C@@]12O[C@H](C3CCCCC3)O[C@@H]1C[C@H]1[C@@H]3CCC4=CC(=O)C=C[C@]4(C)[C@H]3[C@@H](O)C[C@@]12C		VeroE6/TMPRSS2		pIC50	5.10
OCCOCCN1CCN(C(c2ccccc2)c2ccc(Cl)cc2)CC1 (stereo not shown)	inhibitor	A549-ACE2		pIC50	5.44
CCCCCCCCCC(=O)N[C@@H](Cc1c[nH]c2ccccc12)C(=O)N[C@H](CC(N)=O)C(=O)N[C@@H](CC(=O)O)C(=O)N[C@@H]1C(=O)NCC(=O)N[C@@H](CCCN)C(=O)N[C@@H](CC(=O)O)C(=O)N[C@H](C)C(=O)N[C@@H](CC(=O)O)C(=O)NCC(=O)N[C@H](CO)C(=O)N[C@@H]([C@H](C)CC(=O)O)C(=O)N[C@@H](CC(=O)c2ccccc2N)C(=O)O[C@@H]1C	inhibitor	Vero	24 h	IC50	> 0.4 µg/mL
CC1=NN(c2ccccc2)C(=O)C1	inhibitor	Huh-7		pIC50	< 5.70
Cc1ccc(NC(=O)c2c(N)nc(S[C@@H]3O[C@H](CO)[C@H](O)[C@H](O)[C@H]3O)[nH]c2=S)cc1		Vero C1008	72 h	pIC50	4.47
CCN(CC)CCOc1ccc(C(O)(Cc2ccc(Cl)cc2)c2ccc(C)cc2)cc1 (stereo not shown)	inhibitor	A549-ACE2		pIC50	6.44
CCSc1ccc2c(c1)N(CCCN1CCN(C)CC1)c1ccccc1S2	inhibitor	Vero C1008		pIC50	5.15
Cc1cccc(CN2CCN(C(c3ccccc3)c3ccc(Cl)cc3)CC2)c1 (stereo not shown)		Vero C1008		pIC50	5.87
COc1c(O)cc2oc(-c3ccccc3)cc(=O)c2c1O	inhibitor	Vero C1008		pIC50	4.82
CC(=O)OC[C@H]1O[C@@H](Sc2nc(N)c(C(=O)Nc3ccccc3)c(=S)[nH]2)[C@H](OC(C)=O)[C@@H](OC(C)=O)[C@@H]1OC(C)=O		Vero C1008	72 h	pIC50	3.90
Clc1ccc(C(Cn2ccnc2)OCc2ccsc2Cl)c(Cl)c1 (stereo not shown)	inhibitor	Calu-3	40 h	pIC50	5.61
OC(CNCC(O)C1CCc2cc(F)ccc2O1)C1CCc2cc(F)ccc2O1 (stereo not shown)	inhibitor	Huh-7		pIC50	< 5.70
COc1ccc([C@@H]2Sc3ccccc3N(CCN(C)C)C(=O)[C@@H]2OC(C)=O)cc1	inhibitor	Vero C1008		pIC50	< 4.35
CCN(CC)CCCC(C)Nc1ccnc2cc(Cl)ccc12 (stereo not shown)	inhibitor	A549-ACE2		pIC50	6.04
CC(C)(C)[C@@H]1NC(=O)O[C@@H]2CCC[C@H]2OC/C=C/C(F)(F)c2nc3ccccc3nc2O[C@@H]2C[C@@H](C(=O)N[C@]3(C(=O)NS(=O)(=O)C4(C)CC4)C[C@H]3C(F)F)N(C2)C1=O		HEK-293T		pIC50	< 4.30
CCC(C)(C)C(=O)O[C@H]1C[C@@H](C)C=C2C=C[C@H](C)[C@H](CC[C@@H]3C[C@@H](O)CC(=O)O3)[C@H]21	inhibitor	Huh-7		pIC50	< 5.70
